For test [1], the target named is T1, Arginase (Leishmania amazonensis, UniProt O96394). Nature of the test: Inhibition of Leishmania amazonensis recombinant arginase expressed in Escherichia coli Rosetta (DE3) pLysS using L-arginine as substrate incubated for 10 mins prior to substrate addition measured after 10 mins by colorimetry.
Test [2] concerns the target Arginase (Leishmania amazonensis) (UniProt O96394). The experiment in a line: Noncompetitive inhibition of Leishmania amazonensis recombinant arginase expressed in Escherichia coli Rosetta (DE3) pLysS using L-arginine as substrate assessed as enzyme-substrate-inhibitor complex by Dixon reciprocal plot analysis. In short, it runs like this: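 Purified recombinant L. amazonensis arginase in 50 mM CHES pH 9.6, 37 °C, with urea read at 600 nm by urease-coupled colorimetry. Three inhibitor concentrations plus an uninhibited control were tested against L-arginine at 6.25–72.0 mM. Inhibition type, Ki and Kis were taken from double-reciprocal plots.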

Test [3] addresses T1, Arginase. Nature of the test: Noncompetitive inhibition of Leishmania amazonensis recombinant arginase expressed in Escherichia coli Rosetta (DE3) pLysS using L-arginine as substrate by Dixon reciprocal plot analysis. In short, it runs like this:
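His-tagged enzyme purified by Ni-NTA then DEAE anion exchange. Urea production from L-arginine measured in 50 mM CHES pH 9.6 at 37 °C. Enzyme was preincubated 10 min with inhibitor at three concentrations plus a no-inhibitor control. Substrate was then added at 6.25–72.0 mM and reacted for 10 min. Urea read by urease/salicylate–hypochlorite colorimetry at 600 nm, in duplicate. Inhibition type and Ki taken from reciprocal plots.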

Structures are written as SMILES.

The IC50 is the concentration needed to halve the response being measured. In general, Ki refers to a measure of affinity in units of concentration, obtained from inhibition or displacement.

For the compound `COc1c(O)cc(-c2oc3cc(O)cc(O)c3c(=O)c2O[C@@H]2O[C@@H](C)[C@H](O)[C@@H](O)[C@H]2O)cc1O`, on Arginase [1], the IC50 turned out to be 224 µM.

For `O=c1c(O)c(-c2ccc(O)c(O)c2)oc2cc(O)cc(O)c12` [QUERCETIN], the IC50 on Arginase [1] was 4 µM. `O=c1c(O)c(-c2ccc(O)cc2)oc2cc(O)cc(O)c12` [KAEMPFEROL]: the IC50 at Arginase [1] was 55 µM. On to `C[C@@H]1O[C@@H](Oc2c(-c3ccc(O)c(O)c3)oc3cc(O)cc(O)c3c2=O)[C@H](O)[C@H](O)[C@H]1O` [QUERCITRIN], for which the Kis in test [2] was 7.2 µM. In addition, at Arginase [3], the Ki was determined as 7.9 µM. The IC50 on Arginase [1] is 12.2 µM. Regarding `COc1cc(-c2oc3cc(OC)c(OC)c(OC)c3c(=O)c2OC)cc(OC)c1OC`, the IC50 at Arginase [1] amounted to 128 µM. As to `O=c1c(O)c(-c2cc(O)c(O)c(O)c2)oc2cc(O)cc(O)c12` [MYRICETIN], on Arginase [3], the inhibitory constant (Ki) was determined as 1.2 µM. The half-inhibitory concentration (IC50) on Arginase [1] was found to be 2.1 µM. Consider `COc1cc([C@H]2OC[C@H]3[C@@H]2CO[C@@H]3c2cc(OC)c(O)c(OC)c2)cc(OC)c1O` [SYRINGARESINOL], for which the IC50 on Arginase [1] worked out at 13.7 µM. On to `C[C@@H]1O[C@@H](O[C@@H]2Cc3c(O)cc(O)cc3O[C@H]2c2ccc(O)c(O)c2)[C@H](O)[C@H](O)[C@H]1O`, for which, on Arginase [1], the IC50 came to 35.1 µM.

With `C[C@H]1O[C@H](Oc2c(-c3cc(O)c(O)c(O)c3)oc3cc(O)cc(O)c3c2=O)[C@@H](O)[C@@H](O)[C@@H]1O`, the Kis in test [2] was 1.9 µM. For the same compound, the Ki on Arginase [3] worked out at 3.8 µM. On Arginase [1], the IC50 amounted to 2.4 µM. In the case of `Oc1cc(O)c2c(c1)O[C@H](c1ccc(O)c(O)c1)[C@@H](O)C2` [CIANIDANOL], the Ki at Arginase [3] was 0.6 µM. Besides, the IC50 on Arginase [1] amounted to 1.7 µM. On to `O=c1c(O[C@@H]2O[C@H](CO)[C@@H](O)[C@H](O)[C@H]2O)c(-c2ccc(O)c(O)c2)oc2cc(O)cc(O)c12` [ISOQUERCETIN], for which the Kis in test [2] came out at 6.9 µM. Besides, at Arginase [1], the IC50 is 2 µM. Regarding `CC(=O)Oc1cc(OC(C)=O)c2c(=O)c(OC(C)=O)c(-c3ccc(OC(C)=O)c(OC(C)=O)c3)oc2c1`, the IC50 at Arginase [1] is 121 µM. Take `Oc1cc(O)c2c(c1)O[C@H](c1ccc(O)c(O)c1)[C@H](O)C2` [(-)-EPICATECHIN]: the Ki on Arginase [3] was 0.2 µM. Further, the 50% inhibitory concentration (IC50) on Arginase [1] is 1.6 µM. Turning to `COC1=Cc2c(cc(OC)c3cc(C)c(OC)cc23)C(C)(C)C1=O` [TRIGONOSTEMONE], the IC50 at Arginase [1] came out at 16.6 µM. On to `COc1ccc(-c2oc3cc(O)cc(O)c3c(=O)c2O[C@@H]2O[C@@H](C)[C@H](O)[C@@H](O)[C@H]2O)cc1O`, for which the IC50 at Arginase [1] came to 88.1 µM.

The values are drawn from ChEMBL document CHEMBL3108701, “Isolation of arginase inhibitors from the bioactivity-guided fractionation of Byrsonima coccolobifolia leaves and stems” (J Nat Prod, 2014).
